Source: PubChem BioAssay (several laboratories)
Many of the other results were omitted from the sample, so hits are more common in it than they were.
UPR XBP1 act = adaptive UPR (XBP1) activation | CHO-XBP1 luciferase reporter, IRE1-XBP1 UPR activation, luminescence; percent of tunicamycin response, DMSO as zero | activation, % at 20 µM | actives 0.33% (n = 330,000);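 active means versus positive control, 20 µM dose yields 30% or more activation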
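Material: IRE1-XBP1 luciferase reporter CHO line / Quantity: one thousand reporter cells per well / Buffer or medium: F12 with 10% serum / Compound: 20 µM single concentration, DMSO 1% / Times: 6 h treatment, 37 °C / Detection: Steady-Glo luciferase glow luminescence, 10 min after reagent addition / Benchmarks: tunicamycin high, DMSO low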
NOD2-RIPK2 inh = inhibitors of human NOD2-RIPK2 interaction. O43353. CHO BLA complementation NOD2-RIPK2, CCF4 ratio. inhibition, % at 4.98 µM. actives 0.38% (n = 360,000). AID 624267; in the data active means inhibition above about 21%
UPR CHOP act = activators of apoptotic arm of unfolded protein response (CHOP); AID 449763; activation, % at 10 µM; CHO-CHOP luciferase reporter, UPR activation, luminescence; percent of tunicamycin response over DMSO baseline; actives 0.34% (n = 330,000);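 active means at 10 µM dose, activation of 40% or more, normalized to positive control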
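System: CHO-CHOP luciferase reporter cell line; amount: 500 cells/well; buffer or medium: F12 medium containing 10% fetal bovine serum; incubation: 6 h compound exposure at 37 °C after overnight seeding; measured by: luciferase luminescence after 10 min with Steady-Glo reagent; evaluation: % reporter activation, DMSO baseline versus tunicamycin full activation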
CHOP inhibitor = CHOP inhibition in unfolded protein response; CHO-K1 CHOP-promoter luciferase, tunicamycin-induced, 15-18 h; inhibition, % at 10 µM; actives 3.8% (n = 220,000); AID 2732;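 active means compounds that reduced the stress-induced luciferase reporter signal by more than about 70% of percent inhibition, limit read from the data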
TLR9-MyD88 inh = TLR9-MyD88 interaction inhibition; Q9NR96+Q99836; CHO BLA complementation TLR9-MyD88, CCF4 FRET ratio; inhibition, % at 4.98 µM; actives 0.21% (n = 340,000); AID 504734;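 active means inhibition above the mean over all tested compounds plus 3 SD, cut at about 21% in these data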
TLR4 MyD88 comp = inhibitors of human TLR4-MyD88 binding | O00206+Q99836 | HeLa CL3-4 TLR4/MyD88 BLA complementation, FRET ratio | inhibition, % at 8.4 µM | actives 0.18% (n = 200,000) | AID 861; in the data active means inhibition above about 25%
Of the large screens only hits and unclear results are named; the others gave an inactive call.

O=Cc1cn(CC(=O)N2CCc3ccccc32)c2ccccc12	none
COc1ccc(C2NN=C(c3ccc(C)cc3)S2)cc1 (stereo not drawn)	none (no result: UPR XBP1 act, UPR CHOP act, CHOP inhibitor, TLR4 MyD88 comp)
CCc1ccc(NC(=O)c2ccc(F)c(S(=O)(=O)N(CC)c3ccccc3)c2)cc1	CHOP inhibitor 77
N=c1ccn(Cc2c(Cl)cccc2Cl)cc1	none (no result: TLR4 MyD88 comp)
CCCCCCc1cc2cc(-c3nnc(-c4ccccc4O)o3)c(=O)oc2cc1O	none
COC(=O)C1=C(N)Oc2cc(C)n(CC3CCCO3)c(=O)c2C1c1ccc(Cl)c(Cl)c1 (stereo not drawn)	CHOP inhibitor 85
Cc1cnn(-c2nc(-c3cccs3)cc(C(F)(F)F)n2)c1	none
CCOc1ccc(N(CC(=O)Nc2ccc(F)c(F)c2)S(=O)(=O)c2c(C)noc2C)cc1	CHOP inhibitor 90
COc1ccc(-c2nsc3c(N4CCCC4)ncnc23)cc1	CHOP inhibitor 90
Cc1cc(C)c(C)c(OCC(=O)NCc2nc(-c3ccccc3)no2)c1	CHOP inhibitor 86
Cc1nc2cc(N)ccc2n1C1CCCCC1	none
CC1(C)Oc2ccc3ccc(=O)oc3c2/C(=C/Nc2ccccn2)C1=O	CHOP inhibitor 92
CC(=NNC(=S)Nc1ccccc1)c1ccccn1	none (no result: UPR XBP1 act, UPR CHOP act, CHOP inhibitor, TLR4 MyD88 comp)
CCCCCCCCC(c1nc2ccccc2[nH]1)N1CCN=C(c2ccccc2)C1=O (stereo not drawn)	none (no result: UPR XBP1 act, UPR CHOP act, CHOP inhibitor, TLR9-MyD88 inh, TLR4 MyD88 comp)
C[N+]1=C(/C=C/Nc2ccccc2Cl)C(C)(C)c2ccccc21	none
CC1(C)C(C=C(Cl)Cl)C1C(=O)N1CCN(c2ccccc2)CC1 (stereo not drawn)	CHOP inhibitor 78
CCn1c(=O)c(=O)[nH]c2cc(C(=O)NCc3ccc(F)cc3)ccc21	none (no result: CHOP inhibitor, TLR4 MyD88 comp)
O=C(Nc1cccc(O)c1)c1cccc(C(=O)Nc2cccc(O)c2)c1	none (no result: CHOP inhibitor, TLR4 MyD88 comp)
CC(Nc1cccc2ccccc12)C(=O)N/N=C/c1ccc([N+](=O)[O-])cc1 (stereo not drawn)	CHOP inhibitor 82
CCCN1C(=O)c2ccccc2NC1c1ccc(Cl)c(Cl)c1 (stereo not drawn)	none (no result: CHOP inhibitor, TLR4 MyD88 comp)
COc1ccc(C2=NN(S(C)(=O)=O)C(c3cccs3)C2)cc1OC (stereo not drawn)	none
CCCCn1c(=O)[nH]c(=O)c2c1nc(-c1ccc(CC)c([N+](=O)[O-])c1)n2C	CHOP inhibitor 76 (no result: NOD2-RIPK2 inh, TLR9-MyD88 inh)
COc1nc(C)nc2c1sc(=S)n2C	CHOP inhibitor 71.0
COCCNC(=O)C1CCCN(C(=O)COc2ccc(Cl)cc2Cl)CC1 (stereo not drawn)	none (no result: UPR XBP1 act, UPR CHOP act, CHOP inhibitor, TLR9-MyD88 inh, TLR4 MyD88 comp)
C=CCc1cc(C=O)cc(OC)c1OCc1c(Cl)cccc1Cl	CHOP inhibitor 73
CC(C)(C)C1(O)CC(C(F)(F)F)=NN1C(=O)CCCc1ccccc1 (stereo not drawn)	CHOP inhibitor 88
CC(C)c1ccc(NC(=O)CSc2nc(=O)[nH]c3c2CCCC3)cc1	none (no result: CHOP inhibitor, TLR4 MyD88 comp)
CCOc1ccc(NS(=O)(=O)c2cc(C(=O)N3CCN(c4ccccc4O)CC3)ccc2Cl)cc1	none (no result: CHOP inhibitor, TLR4 MyD88 comp)
COc1cc(OC)cc(-c2c(C#Cc3ccsc3)c3cc(-c4cccc5[nH]cc(C=O)c45)ccc3n2C)c1	none (no result: CHOP inhibitor, TLR4 MyD88 comp)
O=c1[nH][nH]c2c1[C@H](c1ccc(F)cc1)O[C@H](CCc1ccccc1)C2	none (no result: UPR XBP1 act, UPR CHOP act, CHOP inhibitor, TLR9-MyD88 inh, TLR4 MyD88 comp)
CCOc1ccc(-n2c(N)c(-c3nc4ccccc4n3C)c3nc4ccccc4nc32)cc1	CHOP inhibitor 93
O=C1COC(c2ccccc2O)=NN1CCCl	none (no result: UPR XBP1 act, UPR CHOP act, CHOP inhibitor, TLR4 MyD88 comp)
Cc1ccc(-c2nc3ccccc3s2)cc1NC(=S)NC(=O)c1ccccc1	none
CC(C)COc1ccc(-c2nnc(-c3ccco3)o2)cc1	CHOP inhibitor 78
Cc1ccc(C(=O)NCCSc2ccc(Cl)cc2)cc1S(=O)(=O)Nc1ccccc1	CHOP inhibitor 79
O=C(O)c1ccc(/C=N/NC(=O)c2cc3c(ccc4ccccc43)o2)cc1	none (no result: CHOP inhibitor, TLR4 MyD88 comp)
CCn1c2ccccc2c2cc(NC(=O)c3ccc(=O)oc3)ccc21	none (no result: TLR9-MyD88 inh, TLR4 MyD88 comp)
CCOCCCn1c(C)nc2c(c1=O)c1nc3ccccc3nc1n2CCC1=CCCCC1	CHOP inhibitor 95
O=C(NCc1ccc2[nH]c3c(c2c1)CCCC3)c1ccc(S(=O)(=O)N2CCCC2)cc1	CHOP inhibitor 77
CCCCN(C)C(=O)c1sc(=O)n(Cc2ccccc2C#N)c1C	none (no result: UPR XBP1 act, UPR CHOP act, CHOP inhibitor, TLR9-MyD88 inh, TLR4 MyD88 comp)
CCOc1cccc2cc(-c3cn4cc(C)ccc4n3)c(=O)oc12	CHOP inhibitor 83
O=C1/C(=C/c2ccccc2)CCCc2ccccc21	CHOP inhibitor 89
Cc1[nH]n(-c2ccc(Cl)cc2)c(=O)c1N=Nc1cccnc1	CHOP inhibitor 90 (no result: TLR4 MyD88 comp)
O=C1c2ccccc2C(c2nnnn2-c2ccc3c(c2)OCCO3)N1Cc1cccnc1 (stereo not drawn)	none (no result: UPR XBP1 act, UPR CHOP act, CHOP inhibitor, TLR9-MyD88 inh, TLR4 MyD88 comp)
O=C(Nc1ccc(S(=O)(=O)NC2=NCCCCC2)cc1)c1ccc2ccccc2n1	none
Cn1cc(Cc2ccc(C(=O)N3CCN(Cc4ccccc4)CC3)cn2)c2ccccc21	none (no result: UPR XBP1 act, UPR CHOP act, CHOP inhibitor, TLR9-MyD88 inh, TLR4 MyD88 comp)
Cc1ccc(N2CCN(C(C(=O)Nc3c(C)cccc3C)c3cccc(F)c3)CC2)cc1 (stereo not drawn)	none (no result: UPR XBP1 act, UPR CHOP act, CHOP inhibitor, TLR9-MyD88 inh, TLR4 MyD88 comp)
CCCn1cnc2c(c1=O)c1nc3ccccc3nc1n2CCc1ccccc1	CHOP inhibitor 73
COc1cccc2cc(-c3cn4ccc(C)cc4n3)c(=O)oc12	none (no result: CHOP inhibitor)
Cc1cccc(-c2nnc3sc(-c4ccccc4C)nn23)c1	CHOP inhibitor 83
O=C(NCCC1=CCCCC1)c1ccc2c(c1)N(Cc1ccccc1)C(=O)CS2	none
O=[N+]([O-])c1ccc(COc2ccc(-c3[nH]ncc3-c3ccc(Cl)cc3)c(O)c2)cc1	CHOP inhibitor 82
O=C(CSc1nnc(-c2ccccc2)c(-c2ccccc2)n1)N1CCOCC1	CHOP inhibitor 72
CC(OC(=O)CCc1nc2ccccc2c(=O)[nH]1)C(=O)c1ccc(C(C)(C)C)cc1 (stereo not drawn)	CHOP inhibitor 92
O=C(OCc1ccc(Cl)cc1)c1cnccn1	CHOP inhibitor 82
COc1ccccc1N=Cc1c(C)c(C#N)c2[nH]c3ccccc3n2c1=O	CHOP inhibitor 84
Cc1cc(C)c(Cn2cnc(-c3ccc([N+](=O)[O-])cc3)c2)c(C)c1	CHOP inhibitor 76
CC(C)c1ccc(NC(=O)c2cc(S(=O)(=O)NCC3COc4ccccc4O3)ccc2F)cc1 (stereo not drawn)	CHOP inhibitor 81
CCCc1[nH]nc2c1C(/C(C)=C/c1ccccc1)C(C#N)=C(N)O2 (stereo not drawn)	CHOP inhibitor 71
O=C(Cc1ccccc1)NCc1ccc2c(c1)OCO2	none
Cc1cc(C)cc(OCC(=O)N2N=C(c3cccnc3)CC2(O)C(F)(F)F)c1 (stereo not drawn)	none
Cc1cccc(C)c1NC(=O)COc1ccc2c(C)c(Cc3ccccc3)c(=O)oc2c1C	CHOP inhibitor 96
CCCCCCc1cc2cc(S(=O)(=O)c3ccc(F)cc3)c(=O)oc2cc1O	CHOP inhibitor 94
O=C(CSc1nc2ccc(Cl)cc2[nH]1)Nc1ccc2c(c1)CCC2	CHOP inhibitor 71
COc1cccc(CNS(=O)(=O)c2ccc3c(c2)oc(=O)n3C)c1	none (no result: CHOP inhibitor, TLR4 MyD88 comp)
CN(CC(=O)Nc1ccc(N2CCOCC2)cc1)C(=O)CSc1ccc(Br)cc1	none (no result: CHOP inhibitor, TLR4 MyD88 comp)
CN(C(=O)Nc1ccc(Cl)cc1Cl)[C@H]1c2cc(Br)ccc2OC[C@H]1CO	CHOP inhibitor 89
